Test results: ChEMBL document CHEMBL3774311, “Synthesis and in vitro antitumour activity of tiazofurin analogues with nitrogen functionalities at the C-2' position” (Eur J Med Chem, 2016)

Assays:
K562 [1] = test: Induction of cell cycle arrest in human K562 cells assessed as accumulation at Sub-G1 phase after 72 hrs by propidium iodide staining-based flow cytometry (reference value: 3.04%); format: functional
In short: (§1)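 Exponentially growing K562 cells treated 24 or 72 h; cells stained with propidium iodide and cell-cycle distribution (sub-G1, G0/G1, S, G2/M, %) measured by flow cytometry; untreated cells as control.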

HeLa = test: Antiproliferative activity against human HeLa cells after 72 hrs by MTT assay; format: functional, cell-based
In short: (§2)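 Human tumour lines and MRC-5 foetal lung fibroblasts (normal-cell comparator) exposed to compounds for 72 h; viability read by standard MTT assay. IC50 taken as concentration inhibiting growth by 50% versus untreated control; means of three independent experiments, coefficients of variation under 10%.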

MCF7 = test: Antiproliferative activity against human MCF7 cells after 72 hrs by MTT assay; format: functional, cell-based; conditions: MCF7, 72 h; in short: as §2
K562 [2] = test: Induction of apoptosis in human K562 cells assessed as Bcl2 protein level after 72 hrs by Western blotting method (reference value: 7.90%); format: functional
MRC5 = test: Cytotoxicity against human MRC5 cells after 72 hrs by MTT assay; format: cell-based; conditions: MRC5, 72 h; in short: as §2
K562 [3] = test: Induction of specific necrosis in human K562 cells after 24 hrs by annexin V-FITC/propidium iodide staining based flow cytometry; format: functional; design: concentration or dose not given beside the values
In short: (§3)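 K562 cells treated 24 or 72 h, double-stained with Annexin V-FITC/PI and analysed by flow cytometry to give percentages of live, apoptotic and necrotic cells; apoptotic and necrotic responses expressed as specific apoptosis or specific necrosis (%).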

K562 [4] = test: Induction of apoptosis in human K562 cells assessed as cleaved PARP level after 72 hrs by Western blotting method (reference value: 18.36%); format: functional
K562 [5] = test: Induction of apoptosis in human K562 cells assessed as late apoptotic cells after 72 hrs by annexin V-FITC/propidium iodide staining based flow cytometry (reference value: 5.24%); format: functional; in short: as §3
K562 [6] = test: Induction of apoptosis in human K562 cells assessed as cleaved PARP level after 24 hrs by Western blotting method (reference value: 36.17%); format: functional
K562 [7] = test: Induction of apoptosis in human K562 cells assessed as Bcl2 protein level after 24 hrs by Western blotting method (reference value: 22.81%); format: functional
K562 [8] = test: Induction of specific apoptosis in human K562 cells after 72 hrs by annexin V-FITC/propidium iodide staining based flow cytometry; format: functional; design: concentration or dose not given beside the values; in short: as §3
K562 [9] = test: Induction of cell cycle arrest in human K562 cells assessed as accumulation at G0/G1 phase after 24 hrs by propidium iodide staining-based flow cytometry (reference value: 36.28%); format: functional; in short: as §1
K562 [10] = test: Induction of apoptosis in human K562 cells assessed as caspase 3 level after 24 hrs by Western blotting method (reference value: 42.77%); format: functional
K562 [11] = test: Induction of apoptosis in human K562 cells assessed as living cells after 24 hrs by annexin V-FITC/propidium iodide staining based flow cytometry (reference value: 85.85%); format: functional; in short: as §3
K562 [12] = test: Induction of apoptosis in human K562 cells assessed as necrotic cells after 72 hrs by annexin V-FITC/propidium iodide staining based flow cytometry (reference value: 7.23%); format: functional; in short: as §3
K562 [13] = test: Induction of apoptosis in human K562 cells assessed as Bax protein level after 24 hrs by Western blotting method (reference value: 16.13%); format: functional
K562 [14] = test: Induction of cell cycle arrest in human K562 cells assessed as accumulation at S phase after 24 hrs by propidium iodide staining-based flow cytometry (reference value: 48.38%); format: functional; in short: as §1
Jurkat = test: Antiproliferative activity against human Jurkat cells after 72 hrs by MTT assay; format: functional, cell-based; in short: as §2
K562 [15] = test: Induction of apoptosis in human K562 cells assessed as caspase 3 level after 72 hrs by Western blotting method (reference value: 17.05%); format: functional
K562 [16] = test: Induction of apoptosis in human K562 cells assessed as necrotic cells after 24 hrs by annexin V-FITC/propidium iodide staining based flow cytometry (reference value: 1.50%); format: functional; in short: as §3
K562 [17] = test: Induction of cell cycle arrest in human K562 cells assessed as accumulation at S phase after 72 hrs by propidium iodide staining-based flow cytometry (reference value: 35.73%); format: functional; in short: as §1
K562 [18] = test: Induction of cell cycle arrest in human K562 cells assessed as accumulation at G2/M phase after 72 hrs by propidium iodide staining-based flow cytometry (reference value: 15.31%); format: functional; in short: as §1
K562 [19] = test: Induction of cell cycle arrest in human K562 cells assessed as accumulation at Sub-G1 phase after 24 hrs by propidium iodide staining-based flow cytometry (reference value: 1.05%); format: functional; in short: as §1
K562 [20] = test: Induction of cell cycle arrest in human K562 cells assessed as accumulation at G0/G1 phase after 72 hrs by propidium iodide staining-based flow cytometry (reference value: 45.92%); format: functional; in short: as §1
HT-29 = test: Antiproliferative activity against human HT-29 cells after 72 hrs by MTT assay; format: functional, cell-based; conditions: HT-29, 72 h; in short: as §2
K562 [21] = test: Induction of specific necrosis in human K562 cells after 72 hrs by annexin V-FITC/propidium iodide staining based flow cytometry; format: functional; design: concentration or dose not given beside the values; in short: as §3
K562 [22] = test: Induction of cell cycle arrest in human K562 cells assessed as accumulation at G2/M phase after 24 hrs by propidium iodide staining-based flow cytometry (reference value: 14.29%); format: functional; in short: as §1
K562 [23] = test: Induction of specific apoptosis in human K562 cells after 24 hrs by annexin V-FITC/propidium iodide staining based flow cytometry; format: functional; design: concentration or dose not given beside the values; in short: as §3
Raji = test: Antiproliferative activity against human Raji cells after 72 hrs by MTT assay; format: functional, cell-based; in short: as §2
[24] = Antiproliferative activity against human HL60 cells after 72 hrs by MTT assay; format: functional, cell-based, HL-60; in short: as §2
K562 [25] = test: Induction of apoptosis in human K562 cells assessed as Bax protein level after 72 hrs by Western blotting method (reference value: 32.81%); format: functional
K562 [26] = test: Induction of apoptosis in human K562 cells assessed as late apoptotic cells after 24 hrs by annexin V-FITC/propidium iodide staining based flow cytometry (reference value: 4.58%); format: functional; in short: as §3
K562 [27] = test: Antiproliferative activity against human K562 cells after 72 hrs by MTT assay; format: functional, cell-based; in short: as §2
K562 [28] = test: Induction of apoptosis in human K562 cells assessed as early apoptotic cells after 72 hrs by annexin V-FITC/propidium iodide staining based flow cytometry (reference value: 3.22%); format: functional; in short: as §3
K562 [29] = test: Induction of apoptosis in human K562 cells assessed as early apoptotic cells after 24 hrs by annexin V-FITC/propidium iodide staining based flow cytometry (reference value: 8.09%); format: functional; in short: as §3
K562 [30] = test: Induction of apoptosis in human K562 cells assessed as living cells after 72 hrs by annexin V-FITC/propidium iodide staining based flow cytometry (reference value: 84.31%); format: functional; in short: as §3
[31] = Antiproliferative activity against human HL60 cells after 24 hrs; format: functional, cell-based; conditions: HL-60, 24 h

Structure (SMILES) | Activity (K562 [1]) | IC50 (MCF7) | Activity (K562 [2]) | IC50 (MRC5) | Activity (K562 [3]) | Activity (K562 [4]) | Activity (K562 [5]) | Activity (K562 [6]) | Activity (K562 [7]) | Activity (K562 [8]) | Activity (K562 [9]) | Activity (K562 [10]) | Activity (K562 [11]) | Activity (K562 [12]) | Activity (K562 [13]) | Activity (K562 [14]) | IC50 (Jurkat) | Activity (K562 [15]) | Activity (K562 [16]) | Activity (K562 [17]) | other results
NC(=O)c1csc([C@@H]2O[C@H](CO)[C@@H](O)[C@H]2N)n1 | 13.52% | > 100000 nM | 3.21% | > 100000 nM | 4.97% | 11.32% | 66.51% | 10.01% | 9.06% | 33.39% | 32.21% | 22.07% | 71.33% | 8.02% | 3.52% | 46.33% | > 100000 nM | 38.2% | 6.48% | 34.08% | IC50 (HeLa; hela): 150 nM; Activity (K562 [18]): 12.16%; Activity (K562 [19]): 1.4%; Activity (K562 [20]): 40.24%; IC50 (HT-29): > 100000 nM; Activity (K562 [21]): 7.11%; Activity (K562 [22]): 20.06%; Activity (K562 [23]): 17.57%; IC50 (Raji; raji): 2590 nM; IC50 ([24]; hl-60): 12200 nM; Activity (K562 [25]): 112.54%; Activity (K562 [26]): 10.18%; IC50 (K562 [27]; k562): 510 nM; Activity (K562 [28]): 22.56%; Activity (K562 [29]): 12.02%; Activity (K562 [30]): 2.92%
NC(=O)c1csc([C@@H]2O[C@H](CO)[C@@H](O)[C@H]2NC(=O)c2ccccc2)n1 | 11.29% | 19900 nM | 15.94% | 50 nM | 11.71% | 63.83% | 80.99% | 57.9% | 64.31% | 50.41% | 39.08% | 93.34% | 53.81% | 7.35% | 30.99% | 49.13% | 30 nM | 27.61% | 13.22% | 34.11% | IC50 (HeLa; Homo sapiens, HeLa, 72 h): > 100000 nM; IC50 [31]: 120 nM; Activity (K562 [18]): 10.5%; Activity (K562 [19]): 6.12%; Activity (K562 [20]): 44.1%; IC50 (HT-29): 20 nM; Activity (K562 [21]): 6.86%; Activity (K562 [22]): 5.67%; Activity (K562 [23]): 29%; IC50 (Raji; Homo sapiens, Raji, 72 h): 10 nM; IC50 ([24]; Homo sapiens, HL-60, 72 h): 20400 nM; Activity (K562 [25]): 95.1%; Activity (K562 [26]): 26.45%; IC50 (K562 [27]; Homo sapiens, K562, 72 h): 20 nM; Activity (K562 [28]): 7.94%; Activity (K562 [29]): 6.54%; Activity (K562 [30]): 3.74%
